Experimental data taken from ChEMBL document CHEMBL1121617, “Antihypertensive ureidopiperidines” (1980).

Columns and labels:
Rattus norvegicus [1] = assay: The percent fall in systolic blood pressure at 1.5 / 4 hr after peroral administration of 40 mg/kg in conscious renal hypertensive rats (RHR).; assay type: functional, Artery; details: route oral
Summary of the method: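 Conscious renal hypertensive rats, four per group, dosed orally. Starting systolic pressures were 160–200 mmHg. Percentage fall in systolic pressure was taken at 1.5 and/or 4 h after dosing. Falls under 10% were scored as ±.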

Rattus norvegicus [2] = assay: The percent fall in systolic blood pressure at 1.5 / 4 h after peroral administration of 50 mg/kg in DOCA/saline hypertensive rats at 2 hr; assay type: functional, Artery; details: route oral
Rattus norvegicus [3] = assay: The percent fall in systolic blood pressure at 1.5 / 4 hr after peroral administration of 50 mg/kg in DOCA/saline hypertensive rats at 24 hr; Non significant; assay type: functional, organism-based; set-up: dose 50 mg/kg; details: Artery, at 50 mg/kg
Rattus norvegicus [4] = assay: Starting systolic blood pressure at dose of 50 mg/kg in rat; assay type: functional, Artery
Summary of the method: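 Mean systolic blood pressure before dosing for each group of four DOCA/saline hypertensive rats given 50 mg/kg orally. It indicates how far hypertension was established.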

Rattus norvegicus [5] = assay: The percent fall in systolic blood pressure at 1.5 / 4 hr after peroral administration of 50 mg/kg in DOCA/saline hypertensive rats at 6 hr; assay type: functional, Artery; details: route oral
Rattus norvegicus [6] = assay: The percent fall in systolic blood pressure at 1.5 / 4 hr after peroral administration of 50 mg/kg in DOCA/saline hypertensive rats at 2 hr; Non significant; assay type: functional, organism-based; set-up: dose 50 mg/kg; details: Artery, at 50 mg/kg
Rattus norvegicus [7] = assay: Percent fall in systolic blood pressure at 1.5 / 4 hr after peroral administration of 50 mg/kg in DOCA/saline hypertensive rats at 6 h; Non significant; assay type: functional, organism-based; set-up: dose 50 mg/kg; details: Artery, at 50 mg/kg
Rattus norvegicus [8] = assay: The percent fall in systolic blood pressure at 1.5 / 4 hr after peroral administration of 10 mg/kg in DOCA/saline hypertensive rats at 6 h; Non significant, p>0.05; assay type: functional, organism-based; set-up: dose 10 mg/kg; details: Artery, at 10 mg/kg
Summary of the method: (§1)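 DOCA/saline hypertensive rats, four per group, dosed orally at 50, 25 or 10 mg/kg. Mean starting systolic pressure was recorded for each group. Systolic pressure was then read 2, 6 and 24 h after dosing and reported as percentage fall from the starting value.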

Rattus norvegicus [9] = assay: Starting systolic blood pressure at dose of 10 mg/kg; assay type: functional, Artery; summary of the method: as §1
Rattus norvegicus [10] = assay: The percent fall in systolic blood pressure at 1.5 / 4 hr after peroral administration of 25 mg/kg in DOCA/saline hypertensive rats at 24 hr; Non significant, p>0.05; assay type: functional, organism-based; set-up: dose 25 mg/kg; details: Artery, at 25 mg/kg
Rattus norvegicus [11] = assay: Starting systolic blood pressure at dose of 25 mg/kg; assay type: functional, Artery; summary of the method: as §1
Rattus norvegicus [12] = assay: The percent fall in systolic blood pressure at 1.5 / 4 hr after peroral administration of 25 mg/kg in DOCA/saline hypertensive rats at 2 hr; assay type: functional, Artery; details: route oral; summary of the method: as §1
Rattus norvegicus [13] = assay: The percent fall in systolic blood pressure at 1.5 / 4 hr after peroral administration of 25 mg/kg in DOCA/saline hypertensive rats at 6 hr; assay type: functional, Artery; details: route oral; summary of the method: as §1
Rattus norvegicus [14] = assay: The percent fall in systolic blood pressure at 1.5 / 4 hr after peroral administration of 10 mg/kg in DOCA/saline hypertensive rats at 24 hr; Non significant, p>0.05; assay type: functional, organism-based; set-up: dose 10 mg/kg; details: Artery, at 10 mg/kg; summary of the method: as §1
Rattus norvegicus [15] = assay: The percent fall in systolic blood pressure at 1.5 / 4 hr after peroral administration of 10 mg/kg in DOCA/saline hypertensive rats at 2 hr; assay type: functional, Artery; details: route oral; summary of the method: as §1
Rattus norvegicus [16] = assay: The percent fall in systolic blood pressure at 1.5 / 4 hr after peroral administration of 10 mg/kg in DOCA/saline hypertensive rats at 6 hr; assay type: functional, Artery; details: route oral; summary of the method: as §1
Rattus norvegicus [17] = assay: The percent fall in systolic blood pressure at 1.5 / 4 hr after peroral administration of 50 mg/kg in DOCA/saline hypertensive rats at 24 hr; assay type: functional, Artery; details: route oral; summary of the method: as §1

| Compound | Activity (Rattus norvegicus [1]) | Fall (Rattus norvegicus [3]) | SP (Rattus norvegicus [4]) [mmHg] | Fall (Rattus norvegicus [6]) | Fall (Rattus norvegicus [7]) | other results |
| --- | --- | --- | --- | --- | --- | --- |
| Cc1cccc(C)c1NC(=O)NC1CCN(CCCC(=O)c2ccccc2)CC1 | <10 |  |  |  |  |  |
| O=C(Nc1ccc(Cl)cc1)NC1CCN(CCCC(=O)c2ccccc2)CC1 |  | Not significant | 200 |  |  | Fall (Rattus norvegicus [2]): 30%; Fall (Rattus norvegicus [5]): 25% |
| Cn1cc(CCN2CCC(NC(=O)NC(=O)c3ccccc3)CC2)c2ccccc21 |  | Not significant | 172 |  |  | Fall (Rattus norvegicus [2]): 26%; Fall (Rattus norvegicus [5]): 28% |
| O=C(Nc1ccc(Cl)cc1)NC1CCN(CC(O)C2COc3ccccc3O2)CC1 (configuration not stated) |  | Not significant | 178 | Not significant | Not significant |  |
| Cc1cccc(NC(=O)NC2CCN(CCc3c[nH]c4ccccc34)CC2)c1 | 14 |  |  |  |  |  |
| CCCCNC(=O)NC1CCN(CCc2c[nH]c3ccccc23)CC1 |  | Not significant | 172 | Not significant |  | Fall (Rattus norvegicus [5]): 29% |
| O=C(CCCN1CCC(NC(=S)NC(=O)c2ccccc2)CC1)c1ccccc1 |  | Not significant | 186 |  |  | Fall (Rattus norvegicus [2]): 36%; Fall (Rattus norvegicus [5]): 32% |
| O=C(Nc1ccccc1C(F)(F)F)NC1CCN(CCCC(=O)c2ccccc2)CC1 |  | Not significant | 208 |  |  | Fall (Rattus norvegicus [2]): 20%; Fall (Rattus norvegicus [5]): 20% |
| N=C(NC(=O)c1ccccc1)NC1CCN(CCc2c[nH]c3ccccc23)CC1 |  | Not significant | 165 | Not significant | Not significant |  |
| O=C(Nc1ccccc1)NC1CCN(CCCC(=O)c2c[nH]c3ccccc23)CC1 |  | Not significant | 187 | Not significant | Not significant |  |
| O=C(Nc1ccccc1)NC1CCN(CCCC(=O)c2ccccc2)CC1 | 39 | Not significant | 205 |  |  | Fall (Rattus norvegicus [2]): 31%; Fall (Rattus norvegicus [5]): 24% |
| O=C(Nc1ccc(Cl)cc1)NC1CCN(CCc2c[nH]c3ccccc23)CC1 | 21 |  |  |  |  |  |
| O=C(NC(=S)NC1CCN(CCc2c[nH]c3ccccc23)CC1)c1ccccc1 |  | Not significant | 200 | Not significant | Not significant |  |
| O=C(NC(=O)c1ccccc1)NC1CCN(CCCC(=O)c2ccccc2)CC1 |  | Not significant | 169 |  | Not significant | Fall (Rattus norvegicus [8]): Not significant; SP (Rattus norvegicus [9]): 173 mmHg; Fall (Rattus norvegicus [10]): Not significant; Fall (Rattus norvegicus [2]): 21%; SP (Rattus norvegicus [11]): 178 mmHg; Fall (Rattus norvegicus [12]): 28%; Fall (Rattus norvegicus [13]): 26%; Fall (Rattus norvegicus [14]): Not significant; Fall (Rattus norvegicus [15]): 22% |
| O=C(NC(=O)c1ccccc1)NC1CCN(CC(=O)C2COc3ccccc3O2)CC1 (configuration not stated) |  | Not significant | 181 | Not significant | Not significant |  |
| O=C(NC(=O)c1ccccc1)NC1CCN(CCCC(=O)c2ccc(F)cc2)CC1 |  | Not significant | 184 |  |  | Fall (Rattus norvegicus [2]): 43%; Fall (Rattus norvegicus [5]): 31% |
| O=C(NC(=O)c1cccs1)NC1CCN(CCc2c[nH]c3ccccc23)CC1 |  |  | 193 |  |  | SP (Rattus norvegicus [9]): 169 mmHg; Fall (Rattus norvegicus [10]): Not significant; Fall (Rattus norvegicus [2]): 47%; Fall (Rattus norvegicus [16]): 46%; SP (Rattus norvegicus [11]): 171 mmHg; Fall (Rattus norvegicus [17]): 38%; Fall (Rattus norvegicus [12]): 43%; Fall (Rattus norvegicus [13]): 46%; Fall (Rattus norvegicus [5]): 38%; Fall (Rattus norvegicus [14]): Not significant; Fall (Rattus norvegicus [15]): 50% |
| CCN(C(=O)Nc1ccccc1)C1CCN(CCc2c[nH]c3ccccc23)CC1 |  | Not significant | 170 | Not significant | Not significant |  |
| O=C(NC(=O)c1cccs1)NC1CCN(CCCC(=O)c2c[nH]c3ccccc23)CC1 |  | Not significant | 181 | Not significant | Not significant |  |
| O=C(NC(=O)c1ccccc1)NC1CCN(CC(O)COc2cccc3ccccc23)CC1 (configuration not stated) |  | Not significant | 185 | Not significant | Not significant |  |

| Compound | Activity (Rattus norvegicus [1]) | Fall (Rattus norvegicus [3]) | SP (Rattus norvegicus [4]) [mmHg] | Fall (Rattus norvegicus [6]) | Fall (Rattus norvegicus [7]) | other results |
| --- | --- | --- | --- | --- | --- | --- |
| NC(=O)NC1CCN(CCc2c[nH]c3ccccc23)CC1 | 28 |  |  |  |  |  |
| O=C(Nc1ccc(Cl)c(Cl)c1)NC1CCN(CCc2c[nH]c3ccccc23)CC1 | 15 |  |  |  |  |  |
| COc1ccc(C(=O)NC(=O)NC2CCN(CC(O)C3COc4ccccc4O3)CC2)cc1 (configuration not stated) |  | Not significant | 165 | Not significant | Not significant |  |
| O=C(NC(=O)c1ccccc1)NC1CCN(CCc2ccccc2)CC1 |  | Not significant | 180 | Not significant | Not significant |  |
| O=C(Nc1ccccc1)NC1CCN(CC(O)COc2cccc3ccccc23)CC1 (configuration not stated) |  | Not significant | 170 | Not significant | Not significant |  |
| O=C(NC(=O)c1ccccc1)NC1CCN(CC(=O)c2c[nH]c3ccccc23)CC1 |  | Not significant | 178 | Not significant | Not significant |  |
| COc1ccccc1OCC(O)CN1CCC(NC(=O)NC(=O)c2ccc(F)cc2)CC1 (configuration not stated) |  | Not significant | 196 | Not significant | Not significant |  |
| COc1ccc(NC(=O)NC2CCN(CCc3c[nH]c4ccccc34)CC2)cc1 | 27 |  |  |  |  |  |
| O=C(Nc1ccccc1)NC1CCN(CCc2c[nH]c3ccccc23)CC1 | 29 |  |  |  |  |  |
| COc1ccc(C(=O)NC(=O)NC2CCN(CC(O)COc3ccccc3OC)CC2)cc1 (configuration not stated) |  | Not significant | 162 | Not significant | Not significant |  |
| O=C(NC(=O)C1CCCCC1)NC1CCN(CCc2c[nH]c3ccccc23)CC1 |  | Not significant | 173 |  |  | SP (Rattus norvegicus [9]): 170 mmHg; Fall (Rattus norvegicus [10]): Not significant; Fall (Rattus norvegicus [2]): 48%; Fall (Rattus norvegicus [16]): 27%; SP (Rattus norvegicus [11]): 181 mmHg; Fall (Rattus norvegicus [12]): 54%; Fall (Rattus norvegicus [13]): 54%; Fall (Rattus norvegicus [5]): 52%; Fall (Rattus norvegicus [14]): Non significant, p>0.05; Fall (Rattus norvegicus [15]): 30% |
| Cc1cccc(NC(=O)NC2CCN(CCCC(=O)c3ccccc3)CC2)c1 | 21 |  |  |  |  |  |
| S=C(Nc1ccccc1)NC1CCN(CCc2c[nH]c3ccccc23)CC1 | 21 |  |  |  |  |  |
| CN(/C(S)=N/c1ccccc1)C1CCN(CCc2c[nH]c3ccccc23)CC1 |  | Not significant | 172 | Not significant | Not significant |  |
| O=C(Nc1ccccc1C(F)(F)F)NC1CCN(CCc2c[nH]c3ccccc23)CC1 | <10 |  |  |  |  |  |
| O=C(NC(=O)c1ccccc1)NC1CCN(CCCc2c[nH]c3ccccc23)CC1 |  | Not significant | 191 | Not significant | Not significant |  |
| N=C(NC(=O)c1ccccc1)NC1CCN(CCCC(=O)c2ccccc2)CC1 |  | Not significant | 188 | Not significant | Not significant |  |
| COc1ccc(NC(=O)NC2CCN(CCCC(=O)c3ccccc3)CC2)cc1 | <10 |  |  |  |  |  |
| O=C(NC(=S)NC1CCN(CC(O)C2COc3ccccc3O2)CC1)c1ccc(Cl)cc1 (configuration not stated) |  | Not significant | 175 | Not significant | Not significant |  |
| O=C(Nc1cccc(C(F)(F)F)c1)NC1CCN(CCCC(=O)c2ccccc2)CC1 |  | Not significant | 177 | Not significant | Not significant |  |
